Reference: PubChem BioAssay
Activity calls are given as the source filed them.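 Rule for the calls, unless noted: active = mean duplicate potentiation above the buffer control mean plus 5 SD of buffer wells; inactive = the rest.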

The compounds below were run against Potassium voltage-gated channel subfamily KQT member 1 (Homo sapiens) (UniProt P51787) (assay: KCNQ1 potassium channel potentiators, confirmation, FluxOR thallium flux, CHO cells, duplicates (AID 493007;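 active = potentiation averaged over duplicate wells exceeding buffer-only control mean by more than 3 SD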;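 for outcome: cells depolarized by a potassium plus thallium sulfate stimulus after compound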)). Conditions: KCNQ1 cell line, FluxOR thallium flux fluorescence, at 10 µM; stronger effect = higher value, % of reference activator effect, buffer zero.
Procedure, shortened: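 Material: KCNQ1-expressing CHO cell line; Incubation: FluxOR dye loading 90 min, compound exposure 20 min, room temperature; Detection: FluxOR Tl+ flux fluorescence, 10 s baseline plus 110 s recording; Read-out: percent activation between buffer and R-L3 responses; Control set: buffer-only wells as 0% and R-L3 activator as 100%; Replication: duplicate wells per compound.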

Potassium voltage-gated channel subfamily KQT member 1 (Homo sapiens), sequence (P51787 whole entry, looked up): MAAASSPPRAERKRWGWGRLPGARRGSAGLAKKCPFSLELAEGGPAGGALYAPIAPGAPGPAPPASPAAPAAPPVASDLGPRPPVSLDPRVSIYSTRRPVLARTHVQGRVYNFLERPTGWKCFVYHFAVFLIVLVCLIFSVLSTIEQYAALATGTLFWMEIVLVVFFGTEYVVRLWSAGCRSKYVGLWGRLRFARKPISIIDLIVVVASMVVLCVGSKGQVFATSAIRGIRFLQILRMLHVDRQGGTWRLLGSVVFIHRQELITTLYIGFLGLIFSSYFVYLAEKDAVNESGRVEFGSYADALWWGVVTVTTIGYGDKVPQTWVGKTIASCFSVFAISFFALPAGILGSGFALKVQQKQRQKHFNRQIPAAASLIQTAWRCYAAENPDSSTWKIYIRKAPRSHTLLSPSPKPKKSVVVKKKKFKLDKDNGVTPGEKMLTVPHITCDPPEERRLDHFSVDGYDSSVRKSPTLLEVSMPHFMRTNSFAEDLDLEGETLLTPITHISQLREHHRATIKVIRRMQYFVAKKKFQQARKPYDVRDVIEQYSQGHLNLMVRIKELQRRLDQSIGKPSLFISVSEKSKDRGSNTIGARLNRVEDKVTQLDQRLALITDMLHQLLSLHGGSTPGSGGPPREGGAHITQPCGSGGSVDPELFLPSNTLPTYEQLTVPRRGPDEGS

outcome, inactive:
O=C1CC(c2cccs2)Cc2nc(NC(=O)C3CC3)ncc21 (configuration not stated), O=C1/C(=C/c2cccc(F)c2)SC(=S)N1NS(=O)(=O)c1ccccc1, O=C(Nc1cc([N+](=O)[O-])ccc1N1CCCC1)c1cccs1, O=C(Nc1nc(=O)c2ccccc2s1)c1ccc(F)cc1, C/C(=N\NC(=O)c1cccc(F)c1)c1ccc(Br)s1, N#C/C(=C/c1cn(-c2ccccc2)nc1-c1cccc(S(=O)(=O)N2CCOCC2)c1)C(=O)NCc1ccco1, CCCN(C(=O)c1cn(-c2ccccc2)nc1-c1ccc(OC)cc1)C1CCS(=O)(=O)C1 (configuration not stated), CCCOc1ccc(-c2c(=O)n(O)c3ccccc3[n+]2[O-])cc1, CCOC(=O)c1oc2c(CN3CCCCC3C)c(O)ccc2c(=O)c1-c1ccc(OC)c(OC)c1 (configuration not stated), COc1ccc(C(=O)O/N=C(\N)c2ccccc2Cl)cc1OC, O=C(C1CCCCC1)N1CCCC(c2nc3c(nnn3Cc3ccccc3)c(=O)[nH]2)C1 (configuration not stated), CC(=O)CC1(OC(C)=O)C(=O)N(C)c2ccccc21 (configuration not stated), CCC(C(=O)OCC(=O)NC(=O)NC(C)(C)C)c1ccccc1 (configuration not stated)

potentiation, active:
N#C/C=C1/NC(=O)c2ccccc2S1 22.5%, O=C(NCc1ccccn1)c1ccc(COc2ccc(Cl)cc2)o1 26.5%, S=c1nc[nH]c2c1cnn2-c1ccccc1 29.5%, Oc1c(N=NC(=S)Nc2ccccc2F)c2ccccc2n1Cc1ccccc1Cl 81.5%, S=c1[nH]cc(Cc2ccccc2)s1 28.5%, CCN(CC)C(=S)NC(=O)c1ccc(OC)c(Br)c1 63.5%, O=C(c1ccc(COc2ccc(Cl)cc2)o1)N1CCN(Cc2ccc3c(c2)OCO3)CC1 25%, C=CCN(c1ccccc1)S(=O)(=O)c1cccc(C(=O)Nc2cccc(C)n2)c1 224%, O=C(CC(=O)c1ccccc1O)c1cccc(F)c1 50.5%, Cc1ccc(Cl)cc1NC(=S)N/N=C/c1cccc2ccccc12 32%

Each compound was assayed against Potassium voltage-gated channel subfamily KQT member 2 (Rattus norvegicus) (UniProt O88943) (assay: rat KCNQ2 channel potentiation, selectivity assay for KCNQ1 potentiator project, KCNQ2-CHO-K1 cells (AID 493009;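 note: assay conditions were tuned for KCNQ1 rather than KCNQ2 modulators; signal is max minus min fluorescence divided by baseline after thallium stimulus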)). Conditions: FluxOR thallium flux fluorescence, at 10 µM; stronger effect = higher value, scaled: buffer 0, activator control 100.
Potassium voltage-gated channel subfamily KQT member 2 (Rattus norvegicus), sequence (O88943 whole entry, looked up): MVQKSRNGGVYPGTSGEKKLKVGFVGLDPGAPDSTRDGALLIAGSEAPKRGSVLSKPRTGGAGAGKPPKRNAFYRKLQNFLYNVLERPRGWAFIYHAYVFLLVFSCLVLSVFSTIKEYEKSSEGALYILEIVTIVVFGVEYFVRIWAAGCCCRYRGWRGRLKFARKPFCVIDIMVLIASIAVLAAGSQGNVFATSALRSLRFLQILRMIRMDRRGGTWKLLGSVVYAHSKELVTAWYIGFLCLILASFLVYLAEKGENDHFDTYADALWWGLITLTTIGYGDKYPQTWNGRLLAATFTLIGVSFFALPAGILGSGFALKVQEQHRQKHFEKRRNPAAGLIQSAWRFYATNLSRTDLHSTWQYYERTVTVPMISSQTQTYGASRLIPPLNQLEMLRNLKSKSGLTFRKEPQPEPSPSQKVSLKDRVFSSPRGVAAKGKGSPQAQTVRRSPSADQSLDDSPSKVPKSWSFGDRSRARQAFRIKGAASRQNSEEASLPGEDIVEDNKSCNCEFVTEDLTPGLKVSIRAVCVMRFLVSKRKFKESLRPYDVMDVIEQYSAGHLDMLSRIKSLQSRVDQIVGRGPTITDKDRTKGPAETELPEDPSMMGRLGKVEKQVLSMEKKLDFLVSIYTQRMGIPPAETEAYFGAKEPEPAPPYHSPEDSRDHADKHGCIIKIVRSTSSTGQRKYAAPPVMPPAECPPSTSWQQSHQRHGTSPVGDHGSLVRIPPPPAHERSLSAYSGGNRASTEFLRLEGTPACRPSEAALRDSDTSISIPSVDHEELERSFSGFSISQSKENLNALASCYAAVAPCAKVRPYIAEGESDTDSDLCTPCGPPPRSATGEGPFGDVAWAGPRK

potentiation, active:
Cc1ccc(OCC(=O)NNC(=S)NC(=O)c2cccs2)c(C)c1 238%, Cc1ccc(-c2nc3c(Cl)cc(Cl)cc3c(=O)n2O)cc1 820%, S=c1[nH]nc(-c2cccs2)n1/N=C/c1c(Cl)cccc1Cl 196%, CCn1c(SCC(=O)NC(=O)NCc2ccco2)nc2sc(C)c(C)c2c1=O 173%, CC(C)c1ccc(/C=C2\SC(N3CCOCC3)=NC2=O)cc1 146%, N#C/C=C1/NC(=O)c2ccccc2S1 166%, O=C(Nc1nc(=O)c2ccccc2s1)c1ccc(F)cc1 152%, O=C(NCc1ccccn1)c1ccc(COc2ccc(Cl)cc2)o1 156%, S=c1nc[nH]c2c1cnn2-c1ccccc1 222%, CCCOc1ccc(-c2c(=O)n(O)c3ccccc3[n+]2[O-])cc1 243%, Oc1c(N=NC(=S)Nc2ccccc2F)c2ccccc2n1Cc1ccccc1Cl 210%, S=c1[nH]cc(Cc2ccccc2)s1 216%, CCN(CC)C(=S)NC(=O)c1ccc(OC)c(Br)c1 209%, C=CCN(c1ccccc1)S(=O)(=O)c1cccc(C(=O)Nc2cccc(C)n2)c1 358%, O=C(CC(=O)c1ccccc1O)c1cccc(F)c1 188%

outcome, inactive:
O=C(CN1C2=NCCCN2c2ccccc21)c1ccc2c(c1)OCO2, CCOc1ccccc1C1CC(=O)Nc2cc3c(cc21)OCCO3 (configuration not stated), CCOc1ccc(C2C(C#N)=C(N)N(c3sc4c(c3C#N)CCCC4)C3=C2C(=O)CCC3)cc1 (configuration not stated), COc1ccc(NC(=S)NC(=O)c2ccccc2Cl)cc1, S=c1[nH]nc(-c2ccc(Cl)cc2)n1/N=C/C=C/c1ccco1, O=c1[nH]cc(-c2ccccc2)c(=O)[nH]1, O=C(C1CCCCC1)N(CCN1CCCC1)c1nc2ccccc2s1, CN(C(=O)c1cc(COc2c(F)cccc2F)on1)C1CCOC1 (configuration not stated), CCOC(=O)c1ccc(Nc2nc(N3CCOCC3)nc(N3CCOCC3)n2)cc1, CCC(O)(CC)C(=O)NN(C(=O)CCl)c1ccccc1, CCCC(=O)Nc1ccc(S(=O)(=O)N2CCC(c3nc4ccccc4[nH]3)CC2)cc1, O=C1CC(c2cccs2)Cc2nc(NC(=O)C3CC3)ncc21 (configuration not stated), O=C1/C(=C/c2cccc(F)c2)SC(=S)N1NS(=O)(=O)c1ccccc1, O=C(Nc1cc([N+](=O)[O-])ccc1N1CCCC1)c1cccs1, C/C(=N\NC(=O)c1cccc(F)c1)c1ccc(Br)s1, N#C/C(=C/c1cn(-c2ccccc2)nc1-c1cccc(S(=O)(=O)N2CCOCC2)c1)C(=O)NCc1ccco1, CCCN(C(=O)c1cn(-c2ccccc2)nc1-c1ccc(OC)cc1)C1CCS(=O)(=O)C1 (configuration not stated), CCOC(=O)c1oc2c(CN3CCCCC3C)c(O)ccc2c(=O)c1-c1ccc(OC)c(OC)c1 (configuration not stated), O=C(c1ccc(COc2ccc(Cl)cc2)o1)N1CCN(Cc2ccc3c(c2)OCO3)CC1, COc1ccc(C(=O)O/N=C(\N)c2ccccc2Cl)cc1OC, O=C(C1CCCCC1)N1CCCC(c2nc3c(nnn3Cc3ccccc3)c(=O)[nH]2)C1 (configuration not stated), CC(=O)CC1(OC(C)=O)C(=O)N(C)c2ccccc21 (configuration not stated), CCC(C(=O)OCC(=O)NC(=O)NC(C)(C)C)c1ccccc1 (configuration not stated), Cc1ccc(Cl)cc1NC(=S)N/N=C/c1cccc2ccccc12
